Laboratory results as given in ChEMBL document CHEMBL2346560, “Structure and function of a potent lipopolysaccharide-binding antimicrobial and anti-inflammatory peptide” (J Med Chem, 2013).
In brackets after ≈: the same amount, converted by molar mass. Activity calls are given as the source filed them. No cut-off for these calls is given here. Bridge positions count the residues as written; N and C are the ends. Peptide text beside a SMILES is read from it.

Assays:
RAW264.7 [1] = experiment: Antiinflammatory activity in mouse RAW264.7 cells assessed as inhibition of LPS-induced JNK1 expression preincubated for 1 hr prior to LPS-challenge measured after 3 hrs by Western blotting analysis; type: functional, cell-based
Procedure, shortened: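 RAW 264.7 cells (1 × 10^6/well) were serum-starved in RPMI-1640 for 16 h. They were pretreated with peptide (0, 5, 10, 20 µg/mL) for 1 h, then given LPS (E. coli 055:B5, 0 or 100 ng/mL) for 3 h. Cells were washed in ice-cold PBS, and cytoplasmic or nuclear fractions were blotted for TLR4, JNK, NF-κB p65 and β-actin. Control was LPS alone.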

RAW264.7 [2] = experiment: Antiinflammatory activity in mouse RAW264.7 cells assessed as inhibition of LPS-induced MCP1 production at 20 ug/mL after 24 hrs by ELISA relative to control; type: functional; conditions: RAW264.7, 24 h
Procedure, shortened: (§1)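 RAW 264.7 cells (2 × 10^5) were plated and allowed to adhere. They were given peptide (2.5, 5, 10, 20 µg/mL) with or without LPS (E. coli 055:B5, 20 ng/mL) for 24 h. Supernatant TNF-α, IL-6 and MCP-1 were measured by ELISA at A450. Controls were LPS alone and untreated cells. Mean ± SEM of three separate experiments.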

RAW264.7 [3] = experiment: Antiinflammatory activity in mouse RAW264.7 cells assessed as inhibition of LPS-induced TNF alpha production at 20 ug/mL after 24 hrs by ELISA relative to control; type: functional; conditions: RAW264.7, 24 h; procedure, shortened: as §1
RAW264.7 [4] = experiment: Antiinflammatory activity in mouse RAW264.7 cells assessed as inhibition of LPS-induced MCP1 production after 24 hrs by ELISA; type: functional, cell-based; procedure, shortened: as §1
RAW264.7 [5] = experiment: Antiinflammatory activity in mouse RAW264.7 cells assessed as inhibition of LPS-induced NO production at 5 ug/mL after 24 hrs by spectrophotometric analysis relative to control; type: functional; conditions: RAW264.7, 24 h
Procedure, shortened: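 RAW 264.7 cells (1 × 10^7) in RPMI-1640 with 10% FBS and penicillin/streptomycin were treated with peptide (2.5, 5, 10, 20 µg/mL) with or without LPS (E. coli 055:B5, 100 ng/mL) for 24 h. Medium nitrite was measured with Griess reagent at A540 against a NaNO2 standard curve. Control was LPS alone. Mean ± SEM of three separate experiments.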

RAW264.7 [6] = experiment: Cytotoxicity against mouse RAW264.7 cells at 50 ug/mL after 24 hrs by MTT assay relative to control; type: cell-based; conditions: raw264.7, 24 h
[7] = Toxicity in human RBC assessed as induction of hemolysis at 50 ug/mL after 30 mins relative to control; type: cell-based, Erythrocyte; conditions: red blood cells (RBC), read-out: Activity
Procedure, shortened: (§2)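 Human red blood cells incubated with peptide. Hemoglobin release read as absorbance at 540 nm and expressed against 1% Triton X-100 as positive control.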

[8] = Toxicity in human RBC assessed as induction of hemolysis at 25 ug/mL after 30 mins relative to control; type: cell-based, Erythrocyte; conditions: red blood cells (RBC), read-out: Activity; procedure, shortened: as §2
[9] = Toxicity in human RBC assessed as induction of hemolysis after 30 mins; type: cell-based; conditions: erythrocyte, 0.5 h; procedure, shortened: as §2
Escherichia coli [10] = experiment: Bactericidal activity against Escherichia coli ATCC 25922 at 10 times MIC after 120 mins by colony counting assay (reference value: 1868.3 CFU); type: functional
Escherichia coli [11] = experiment: Bactericidal activity against Escherichia coli ATCC 25922 at 10 times MIC after 60 mins by colony counting assay (reference value: 296 CFU); type: functional
Escherichia coli [12] = experiment: Bactericidal activity against Escherichia coli ATCC 25922 at 10 times MIC after 5 mins by colony counting assay (reference value: 47.7 CFU); type: functional
Escherichia coli [13] = experiment: Bactericidal activity against Escherichia coli ATCC 25922 at 5 times MIC after 120 mins by colony counting assay (reference value: 1868.3 CFU); type: functional
Escherichia coli [14] = experiment: Bactericidal activity against Escherichia coli ATCC 25922 at MIC after 120 mins by colony counting assay (reference value: 1868.3 CFU); type: functional
Escherichia coli [15] = experiment: Bactericidal activity against Escherichia coli ATCC 25922 at MIC after 40 mins by colony counting assay (reference value: 131.7 CFU); type: functional
Escherichia coli [16] = experiment: Bactericidal activity against Escherichia coli ATCC 25922 at MIC after 5 mins by colony counting assay (reference value: 47.7 CFU); type: functional
Pseudomonas aeruginosa [17] = experiment: Antibacterial activity against Pseudomonas aeruginosa ATCC 27853 treated with MgCl2 after 16 hrs by broth dilution method; type: functional; conditions: ATCC 27853, 16 h
Procedure, shortened: (§3)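 Salt sensitivity of the MIC. Peptide was tested in water, NaCl, CaCl2, MgCl2 or PBS (Na2HPO4-NaH2PO4, pH 7.4), with every salt at 150 mM. Values are means of three independent experiments, each run in duplicate.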

Staphylococcus aureus [18] = experiment: Antibacterial activity against Staphylococcus aureus ATCC 2592 treated with MgCl2 after 16 hrs by broth dilution method; type: functional; conditions: ATCC 2592, 16 h; procedure, shortened: as §3
Bacillus subtilis [19] = experiment: Antibacterial activity against Bacillus subtilis 6633 treated with CaCl2 after 16 hrs by broth dilution method; type: functional; conditions: Bacillus subtilis, 6633, 16 h; procedure, shortened: as §3
Pseudomonas aeruginosa [20] = experiment: Antibacterial activity against Pseudomonas aeruginosa ATCC 27853 treated with CaCl2 after 16 hrs by broth dilution method; type: functional; conditions: ATCC 27853, 16 h; procedure, shortened: as §3
Pseudomonas aeruginosa [21] = experiment: Antibacterial activity against Pseudomonas aeruginosa ATCC 27853 treated with PBS after 16 hrs by broth dilution method; type: functional; conditions: ATCC 27853, 16 h; procedure, shortened: as §3
Escherichia coli [22] = experiment: Antibacterial activity against Escherichia coli ATCC 25922 treated with PBS after 16 hrs by broth dilution method; type: functional; conditions: ATCC 25922, 16 h; procedure, shortened: as §3
Candida albicans [23] = experiment: Antifungal activity against Candida albicans ATCC 2002 treated with NaCl after 16 hrs by broth dilution method; type: functional; conditions: ATCC 2002, 16 h; procedure, shortened: as §3
Bacillus subtilis [24] = experiment: Antibacterial activity against Bacillus subtilis 6633 treated with NaCl after 16 hrs by broth dilution method; type: functional; conditions: Bacillus subtilis, 6633, 16 h; procedure, shortened: as §3
Escherichia coli [25] = experiment: Antibacterial activity against Escherichia coli ATCC 25922 treated with NaCl after 16 hrs by broth dilution method; type: functional; conditions: ATCC 25922, 16 h; procedure, shortened: as §3
Candida albicans [26] = experiment: Antifungal activity against ampicillin, benzylpencillin-resistant Candida albicans 08022821 after 16 hrs by broth dilution method; type: functional; conditions: Candida albicans, 08022821, 16 h
Procedure, shortened: (§4)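 MIC read-out, reported in µg/mL with µM equivalents. Each value is the mean of three independent experiments, each run in duplicate.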

Staphylococcus aureus [27] = experiment: Antibacterial activity against ampicillin, benzylpencillin-resistant Staphylococcus aureus 08A865 after 16 hrs by broth dilution method; type: functional; conditions: 08A865, 16 h; procedure, shortened: as §4
Escherichia coli [28] = experiment: Antibacterial activity against Escherichia coli ATCC 25922 assessed as cell swelling after 30 mins by scanning electron microscopic analysis; type: functional, organism-based
Procedure, shortened: (§5)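 E. coli (about 2 × 10^7 CFU/mL) was exposed to peptide at 1 × MIC, 37 °C, 30 min, beside an untreated control. Cells were pelleted, fixed in 2.5% buffered glutaraldehyde (4 °C, 2 h), post-fixed in 1% osmium tetroxide (2 h), dehydrated through graded ethanol, frozen in tert-butyl alcohol and vacuum-dried, then imaged by SEM.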

Escherichia coli [29] = experiment: Antibacterial activity against Escherichia coli 08A852 assessed as cell swelling after 30 mins by scanning electron microscopic analysis; type: functional, organism-based; procedure, shortened: as §5
Escherichia coli [30] = experiment: Antibacterial activity against ampicillin, benzylpencillin-resistant Escherichia coli 08A852 after 16 hrs by broth dilution method; type: functional; conditions: 08A852, 16 h; procedure, shortened: as §4

Compound: CC[C@H](C)[C@H](NC(=O)[C@H](Cc1cnc[nH]1)NC(=O)[C@H](CO)NC(=O)[C@@H](NC(=O)[C@@H](NC(=O)[C@@H](NC(=O)[C@@H](NC(=O)[C@H](CCCNC(=N)N)NC(=O)[C@H](CC(C)C)NC(=O)[C@H](CCCCN)NC(=O)[C@H](CCC(=O)O)NC(=O)[C@H](CCCCN)NC(=O)[C@H](CC(C)C)NC(=O)[C@H](CCCCN)NC(=O)[C@@H]1CSSC[C@H](NC(=O)[C@H](CCCCN)NC(=O)[C@@H](N)CCCNC(=N)N)C(=O)N[C@@H](CC(N)=O)C(=O)N[C@@H](Cc2ccccc2)C(=O)N[C@@H](CC(C)C)C(=O)N1)[C@@H](C)O)C(C)C)[C@@H](C)CC)[C@@H](C)O)C(=O)N[C@@H](CC(=O)O)C(=O)N[C@@H](CCCCN)C(=O)N[C@H](C(=O)N[C@@H](CC(C)C)C(=O)N[C@@H](CCCNC(=N)N)C(=O)N1CCC[C@H]1C(=O)N[C@@H](CCC(N)=O)C(=O)NCC(=O)O)C(C)C (H-RKCNFLCKLKEKLRTVITSHIDKVLRPQG-OH; disulfide 3-7)
- inhibition (RAW264.7 [1]): Dose-dependent effect
- inhibition at 20 µg/mL (RAW264.7 [2]): 68%
- inhibition at 20 µg/mL (RAW264.7 [3]): 60%
- inhibition (RAW264.7 [4]): Dose-dependent effect
- inhibition at 5 µg/mL (RAW264.7 [5]): 30%
- Activity (RAW264.7 [6]): 2.7%
- hemolysis at 0.5 h, 50 ug/mL [7]: 5.5%
- hemolysis at 0.5 h, 25 ug/mL [8]: 3.5%
- Activity [9]: Dose-dependent effect
- CFU (Escherichia coli [10]): 0
- CFU (Escherichia coli [11]): 0
- CFU (Escherichia coli [12]): 11.3
- CFU (Escherichia coli [13]): 0
- CFU (Escherichia coli [14]): 0
- CFU (Escherichia coli [15]): 0
- CFU (Escherichia coli [16]): 37.3
- MIC (Pseudomonas aeruginosa [17]): 18.8 µg/mL (≈ 5.48 µM)
- MIC (Staphylococcus aureus [18]): 9.38 µg/mL (≈ 2.74 µM)
- MIC (Bacillus subtilis [19]): 75 µg/mL (≈ 21.9 µM)
- MIC (Pseudomonas aeruginosa [20]): 18.8 µg/mL (≈ 5.48 µM)
- MIC (Pseudomonas aeruginosa [21]): 9.38 µg/mL (≈ 2.74 µM)
- MIC (Escherichia coli [22]): 2.35 µg/mL (≈ 0.686 µM)
- MIC (Candida albicans [23]): 2.35 µg/mL (≈ 0.686 µM)
- MIC (Bacillus subtilis [24]): 75 µg/mL (≈ 21.9 µM)
- MIC (Escherichia coli [25]): 2.35 µg/mL (≈ 0.686 µM)
- MIC (Candida albicans [26]): 2.74 µM (≈ 9.38 µg/mL)
- MIC (Staphylococcus aureus [27]): 2.74 µM (≈ 9.38 µg/mL)
- Activity (Escherichia coli [28]): Active
- Activity (Escherichia coli [29]): Active
- MIC (Escherichia coli [30]): 1.37 µM (≈ 4.69 µg/mL)
